Experimental data taken from ChEMBL document CHEMBL4138103, “Discovery of efficient stimulators for adult hippocampal neurogenesis based on scaffolds in dragon's blood” (Eur J Med Chem, 2017).
The source made the active and inactive calls. No cut-off for these calls is given here.

Assays:
Rattus norvegicus = assay: In vivo neurogenic activity in Sprague-Dawley rat neural progenitor cells at 4 mg/kg, ip qd pretreated for 28 days followed by BrdU addition at 2 hrs interval for twice on day 29 measured after 24 hrs by BrdU incorporation assay relative to control; type: functional
In short: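 Male SD rats aged 10 weeks, acclimatized 7 days (11 weeks old at start), dosed ip once daily for 28 days with compound in soybean oil containing 10% ethanol; vehicle group received 10% ethanol in oil. On day 29, BrdU in saline given twice at 100 mg/kg, 2 h apart. Rats sacrificed 24 h after the last BrdU. BrdU+ cells in SGZ-GCL counted by DAB immunostaining of 30 µm cryosections; n = 8; mean ± SEM.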

[1] = Cytotoxicity against human SH-SY5Y cells assessed as cell survival at 100 uM after 24 hrs by MTT assay relative to control; type: cell-based; settings: read-out: Survival
In short: (§1)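 SH-SY5Y human neuroblastoma cells seeded at 5 × 10⁴ cells/mL, incubated 24 h at 37 °C, then exposed to compounds at final concentrations of […] for 24 h. MTT added for a further 4 h at 37 °C. Absorbance read at 570 nm and reported as percent viability. Five parallel samples per condition.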

[2] = Cytotoxicity against human SH-SY5Y cells assessed as cell survival at 500 uM after 24 hrs by MTT assay relative to control; type: cell-based; settings: read-out: Survival; in short: as §1
[3] = Cytotoxicity against human SH-SY5Y cells assessed as cell survival at 1000 uM after 24 hrs by MTT assay relative to control; type: cell-based; settings: read-out: Survival; in short: as §1

| Structure (SMILES) | Activity (Rattus norvegicus) | viability at 24 h, 100 µM [1] [%] | viability at 24 h, 500 µM [2] [%] | viability at 24 h, 1000 µM [3] [%] |
| --- | --- | --- | --- | --- |
| CC(=O)N(C)c1ccc(/C=C/c2ccc3c(c2)OCO3)cc1 | inactive | 50.4 | 15.8 | 5.89 |
| Nc1ccc(/C=C/c2cccc(OC(F)(F)F)c2)cc1 |  | 51.8 | 31.9 | 26.9 |
| CC(=O)Oc1ccc(/C=C/c2cc(C)cc(C)c2)cc1 |  | 3.24 | 2.8 | 18.4 |
| COc1cc(/C=C/c2ccc(O)cc2)cc(OC)c1OC |  | 27.5 | 25.9 | 21.2 |
| COc1ccc(/C=C/c2ccc(N)cc2)cc1OC |  | 53.7 | 51.7 | 50.4 |
| CCCCCc1ccc(C#Cc2ccc(OCc3ccccc3)cc2)cc1 |  | 62.6 | 51.3 | 49 |
| Nc1ccc(/C=C/c2ccc3c(c2)OCO3)cc1 |  | 47.6 | 39.1 | 32.2 |
| CCOc1ccc(C#Cc2ccc3c(c2)OCO3)cc1 | inactive | 56.5 | 41 | 38.1 |
| COc1cc(/C=C/c2ccc3c(c2)OCO3)cc(OC)c1 |  | 74 | 60.9 | 45.7 |
| Cc1ccc(C#Cc2ccc(OCc3ccccc3)cc2)cc1 |  | 94.2 | 72.5 | 68 |
| COc1ccc(C#Cc2ccc(OC)c(OC)c2)cc1 |  | 94.1 | 78.9 | 65.5 |
| CC(=O)Nc1ccc(/C=C/c2ccc3c(c2)OCO3)cc1F | Active | 86.7 | 82 | 75.1 |
| COc1ccc(C#Cc2cc(C(F)(F)F)cc(C(F)(F)F)c2)cc1 |  | 28.6 | 20.9 | 18.3 |
| C(#Cc1ccc2c(c1)OCO2)c1ccsc1 |  | 46.2 | 32.9 | 21 |
| COc1ccc(/C=C/c2cccc(C#N)c2)cc1 |  | 66.3 | 67 | 48.3 |
| COc1ccc(/C=C/C(=O)c2ccc3c(c2)OCO3)cc1O |  | 44.7 | 22.2 | 17.1 |
| COc1cccc(/C=C/c2ccc(NC(C)=O)cc2)c1 |  | 44.5 | 26.1 | 11.9 |
| COc1ccc(/C=C/c2cccc(OC(F)(F)F)c2)cc1 |  | 40.2 | 40.5 | 38.7 |
| COc1ccc(C#Cc2cc(C)cc(C)c2)cc1 |  | 54.2 | 24.3 | 22.1 |
| N#Cc1cccc(/C=C/c2ccc(O)cc2)c1 |  | 20.9 | 16.9 | 14.9 |
| CN(C)c1ccc(/C=C/C(=O)c2ccc3c(c2)OCO3)cc1 |  | 49.8 | 40.2 | 23.7 |
| COc1ccc(/C=C/c2ccc(O)cc2)cc1OC |  | 56.8 | 44.1 | 35.3 |
| Oc1ccc(/C=C/c2ccc3c(c2)OCCO3)cc1 |  | 2.8 | 2 | -0.08 |
| C(=C\c1ccc2c(c1)OCO2)/c1ccncc1 |  | 8.43 | 4.26 | 3.56 |
| Cc1ccc(C#Cc2ccc3c(c2)OCO3)cc1 |  | 51.9 | 24.8 | 23.7 |
| COc1cc(/C=C/C(=O)c2ccc3c(c2)OCO3)ccc1O |  | 16.3 | 25.2 | 26.2 |
| COc1ccccc1/C=C/c1ccc2c(c1)OCO2 |  | 36.1 | 33.6 | 23.6 |
| CC(=O)c1ccc(/C=C/c2ccc(O)cc2)cc1 |  | 94.4 | 59.2 | 24.6 |
| CC(=O)Nc1ccc(/C=C/C(=O)c2ccc3c(c2)OCO3)cc1 |  | 6.71 | 2.78 | 4.69 |
